Measured values as given in ChEMBL document CHEMBL3351404, “Structure-Activity Studies Reveal the Oxazinone Ring Is a Determinant of Cytochrome P450 2B6 Activity Toward Efavirenz” (ACS Med Chem Lett, 2014).

Columns and labels:
[1] = test system: Liver microsome; assay: Drug metabolism in pooled human liver microsomes assessed as metabolite formation at 10 uM incubated for 60 mins in presence of NADPH by uHPLC-MS/MS method; type: ADME; settings: 1 h
Outline: (§1)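 Metabolite identification in human liver microsome incubations with 10 μM substrate. Products were assigned by m/z (monooxygenated, dihydroxylated, N-dealkylated), uHPLC retention time and MS/MS fragment ions. Parallel incubations in isotopic water located the inserted oxygen from +2 shifts in fragment masses.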

[2] = target: T1, Cytochrome P450 2B6 (Homo sapiens, UniProt P20813); assay: (§2) Inhibition of CYP2B6 (unknown origin) assessed as reduction in hydroxybupropion formation at 10 uM incubated for 10 mins by uHPLC-MS/MS method; type: ADME; settings: 10 min, 10 µM
T1 sequence (P20813 whole entry): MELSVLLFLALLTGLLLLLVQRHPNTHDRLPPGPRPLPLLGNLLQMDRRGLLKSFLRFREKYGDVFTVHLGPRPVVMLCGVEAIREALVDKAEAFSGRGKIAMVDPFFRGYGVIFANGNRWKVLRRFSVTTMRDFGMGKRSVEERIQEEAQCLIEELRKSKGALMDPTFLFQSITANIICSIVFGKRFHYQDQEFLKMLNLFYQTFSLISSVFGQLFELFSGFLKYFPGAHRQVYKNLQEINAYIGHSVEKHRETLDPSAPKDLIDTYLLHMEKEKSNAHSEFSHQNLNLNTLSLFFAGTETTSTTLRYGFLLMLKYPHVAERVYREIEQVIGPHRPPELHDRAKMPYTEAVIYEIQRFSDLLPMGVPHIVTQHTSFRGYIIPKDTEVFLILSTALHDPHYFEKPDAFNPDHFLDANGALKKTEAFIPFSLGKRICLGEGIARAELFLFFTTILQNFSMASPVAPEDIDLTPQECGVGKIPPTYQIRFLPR
Outline: (§3)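 CYP2B6 insect microsomes were coincubated with the probe substrate bupropion plus test compound at 10 μM. Hydroxybupropion formation was measured and compared with a vehicle control.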

[3] = test system: Liver microsome; assay: Drug metabolism in pooled human liver microsomes assessed as compound formation at 10 uM incubated for 60 mins in presence of NADPH by uHPLC-MS/MS method; type: ADME; settings: 1 h; outline: as §1
[4] = Retention time of the compound by uHPLC-MS/MS method; type: physicochemical; outline: as §1
[5] = target: T2, Cytochrome P450 3A5 (Homo sapiens, UniProt P20815); assay: Drug metabolism assessed as CYP3A5 (unknown origin)-mediated metabolite formation at 10 uM incubated for 60 mins in presence of NADPH by uHPLC-MS/MS method; settings: 1 h
Target sequence in this assay (P20815 whole entry, looked up): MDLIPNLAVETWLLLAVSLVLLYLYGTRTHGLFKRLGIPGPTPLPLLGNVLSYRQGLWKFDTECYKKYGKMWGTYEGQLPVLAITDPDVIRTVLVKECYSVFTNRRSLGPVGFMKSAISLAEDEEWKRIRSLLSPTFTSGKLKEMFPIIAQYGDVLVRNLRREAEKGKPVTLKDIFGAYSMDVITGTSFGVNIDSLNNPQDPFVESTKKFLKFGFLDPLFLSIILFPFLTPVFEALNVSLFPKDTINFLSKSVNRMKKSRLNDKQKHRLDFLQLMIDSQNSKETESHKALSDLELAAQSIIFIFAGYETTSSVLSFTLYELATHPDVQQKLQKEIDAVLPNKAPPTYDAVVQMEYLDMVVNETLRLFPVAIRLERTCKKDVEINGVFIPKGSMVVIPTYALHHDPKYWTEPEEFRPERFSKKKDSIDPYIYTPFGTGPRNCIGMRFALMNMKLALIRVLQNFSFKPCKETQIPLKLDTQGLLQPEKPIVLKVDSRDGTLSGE

[6] = target: T3, Cytochrome P450 1A2 (Homo sapiens, UniProt P05177); assay: Drug metabolism assessed as CYP1A2 (unknown origin)-mediated metabolite formation at 10 uM incubated for 60 mins in presence of NADPH by uHPLC-MS/MS method; type: ADME; settings: 1 h
T3 sequence (P05177 whole entry): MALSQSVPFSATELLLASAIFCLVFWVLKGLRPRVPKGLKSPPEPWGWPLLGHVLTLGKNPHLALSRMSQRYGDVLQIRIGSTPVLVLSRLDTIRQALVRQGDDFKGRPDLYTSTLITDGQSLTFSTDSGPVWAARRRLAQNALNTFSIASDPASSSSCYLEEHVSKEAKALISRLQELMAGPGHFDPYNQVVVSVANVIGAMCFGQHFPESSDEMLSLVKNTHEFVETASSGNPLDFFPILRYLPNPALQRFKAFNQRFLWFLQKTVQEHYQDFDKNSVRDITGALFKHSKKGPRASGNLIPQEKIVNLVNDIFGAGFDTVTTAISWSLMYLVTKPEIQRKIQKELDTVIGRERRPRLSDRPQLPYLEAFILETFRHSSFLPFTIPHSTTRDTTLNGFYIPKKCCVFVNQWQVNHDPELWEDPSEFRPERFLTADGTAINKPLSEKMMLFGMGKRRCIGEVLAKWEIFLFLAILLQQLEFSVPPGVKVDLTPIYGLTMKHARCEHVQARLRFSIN
Outline: (§4)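 Individual cDNA-expressed human P450s (CYP2B6 in insect microsomes) were incubated separately with each analogue at 10 μM. The enzyme panel covers the major drug-metabolizing P450s. Products were monitored as the metabolites first found in human liver microsome incubations, identified by m/z and retention time.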

[7] = target: T1, Cytochrome P450 2B6; assay: Activity of CYP2B6 (unknown origin) assessed as maximum depletion rate constant pre-incubated for 5 mins in presence of NADPH by uHPLC-MS/MS based substrate depletion kinetics assay; type: ADME
Outline: (§5)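 cDNA-expressed CYP2B6 in insect microsomes. Parent loss was followed over time by substrate depletion, chosen because several metabolites form. Km and maximum depletion rate constant (kdep max, min–1) were derived from depletion kinetics, and Vmax was expressed as pmol/min/pmol P450.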

[8] = target: T1, Cytochrome P450 2B6; assay: Drug metabolism assessed as CYP2B6 (unknown origin)-mediated metabolite formation at 10 uM incubated for 60 mins in presence of NADPH by uHPLC-MS/MS method; type: ADME; settings: 1 h; outline: as §4
[9] = test system: Liver microsome; assay: Drug metabolism in pooled human liver microsomes assessed as mono-oxygenated metabolite formation at 10 uM incubated for 60 mins in presence of NADPH by uHPLC-MS/MS method; type: ADME; settings: 1 h; outline: as §1
[10] = target: T4, CYP2B6 (Homo sapiens, UniProt P20813); assay: Activity of CYP2B6 (unknown origin) pre-incubated for 5 mins in presence of NADPH by uHPLC-MS/MS based substrate depletion kinetics assay; type: ADME; settings: CYP2B6 enzyme (unknown origin); outline: as §5
T4 sequence (P20813 whole entry): T1 sequence (P20813 whole entry)

[11] = target: T1, Cytochrome P450 2B6; assay: Activity of CYP2B6 (unknown origin) assessed per pmol protein pre-incubated for 5 mins in presence of NADPH by uHPLC-MS/MS based substrate depletion kinetics assay; type: ADME; outline: as §5
[12] = target: T5, Cytochrome P450 2C19 (Homo sapiens, UniProt P33261); assay: Drug metabolism assessed as CYP2C19 (unknown origin)-mediated metabolite formation at 10 uM incubated for 60 mins in presence of NADPH by uHPLC-MS/MS method; type: ADME; settings: 1 h; outline: as §4
T5 sequence (P33261 whole entry): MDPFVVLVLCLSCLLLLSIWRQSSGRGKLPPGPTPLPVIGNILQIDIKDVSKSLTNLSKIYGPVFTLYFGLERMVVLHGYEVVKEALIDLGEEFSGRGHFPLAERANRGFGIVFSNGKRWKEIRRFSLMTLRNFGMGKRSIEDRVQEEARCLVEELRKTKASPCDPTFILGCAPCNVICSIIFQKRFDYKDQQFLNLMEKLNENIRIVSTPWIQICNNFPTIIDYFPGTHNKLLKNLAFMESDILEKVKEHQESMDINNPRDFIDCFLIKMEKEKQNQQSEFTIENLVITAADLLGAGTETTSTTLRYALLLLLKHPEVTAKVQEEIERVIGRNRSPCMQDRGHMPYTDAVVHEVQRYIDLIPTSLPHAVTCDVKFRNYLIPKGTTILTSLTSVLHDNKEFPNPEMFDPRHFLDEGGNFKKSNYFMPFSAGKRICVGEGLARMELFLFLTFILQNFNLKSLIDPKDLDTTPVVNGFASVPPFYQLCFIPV

[13] = target: T3, Cytochrome P450 1A2; assay: Drug metabolism assessed as CYP1A2 (unknown origin)-mediated compound formation at 10 uM incubated for 60 mins in presence of NADPH by uHPLC-MS/MS method; type: ADME; settings: 1 h; outline: as §4
[14] = target: T6, Cytochrome P450 2D6 (Homo sapiens, UniProt P10635); assay: Drug metabolism assessed as CYP2D6 (unknown origin)-mediated compound formation at 10 uM incubated for 60 mins in presence of NADPH by uHPLC-MS/MS method; type: ADME; settings: 1 h; outline: as §4
T6 sequence (P10635 whole entry): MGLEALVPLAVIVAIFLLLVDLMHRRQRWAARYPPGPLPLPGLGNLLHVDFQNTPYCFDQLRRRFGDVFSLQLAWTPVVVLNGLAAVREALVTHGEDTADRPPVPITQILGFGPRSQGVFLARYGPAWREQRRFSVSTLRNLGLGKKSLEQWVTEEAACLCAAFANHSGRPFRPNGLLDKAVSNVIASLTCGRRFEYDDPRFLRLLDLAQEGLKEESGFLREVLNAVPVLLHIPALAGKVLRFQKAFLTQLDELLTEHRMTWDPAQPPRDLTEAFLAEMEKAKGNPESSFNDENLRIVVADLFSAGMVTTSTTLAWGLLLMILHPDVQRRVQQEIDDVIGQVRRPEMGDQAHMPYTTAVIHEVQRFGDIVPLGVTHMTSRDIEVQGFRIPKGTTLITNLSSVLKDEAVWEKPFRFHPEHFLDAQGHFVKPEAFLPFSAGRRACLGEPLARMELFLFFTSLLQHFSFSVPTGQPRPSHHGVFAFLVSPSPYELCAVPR

[15] = target: T5, Cytochrome P450 2C19; assay: Drug metabolism assessed as CYP2C19 (unknown origin)-mediated compound formation at 10 uM incubated for 60 mins in presence of NADPH by uHPLC-MS/MS method; type: ADME; settings: 1 h; outline: as §4
[16] = test system: Liver microsome; assay: Drug metabolism in pooled human liver microsomes assessed as compound formation at 10 uM incubated for 60 mins in presence of NADPH and using isotopic water by uHPLC-MS/MS method; type: ADME; settings: 1 h; outline: as §1
[17] = target: T2, Cytochrome P450 3A5; assay: Drug metabolism assessed as CYP3A5 (unknown origin)-mediated compound formation at 10 uM incubated for 60 mins in presence of NADPH by uHPLC-MS/MS method; type: ADME; settings: 1 h; outline: as §4
Target sequence in this assay (P20815 whole entry): as the sequence (P20815 whole entry, looked up) above

[18] = target: T1, Cytochrome P450 2B6; assay: Drug metabolism assessed as CYP2B6 (unknown origin)-mediated compound formation at 10 uM incubated for 60 mins in presence of NADPH by uHPLC-MS/MS method; type: ADME; settings: 1 h; outline: as §4
[19] = test system: Liver microsome; assay: Drug metabolism in pooled human liver microsomes assessed as mono-oxygenated metabolite formation at 10 uM incubated for 60 mins in presence of NADPH and using isotopic water by uHPLC-MS/MS method; type: ADME; settings: 1 h; outline: as §1
[20] = target: T4, CYP2B6; assay: Inhibition of CYP2B6 (unknown origin) assessed as reduction in hydroxybupropion formation by measuring remaining enzyme activity at 10 uM incubated for 10 mins by uHPLC-MS/MS method; type: ADME; settings: probe bupropion (hydroxybupropion formation), read-out: Activity; outline: as §3
[21] = target: T4, CYP2B6; assay: as §2; type: ADME; settings: CYP2B6 enzyme (unknown origin), probe bupropion (hydroxybupropion formation); outline: as §3
[22] = test system: Liver microsome; assay: Drug metabolism in pooled human liver microsomes assessed as N-dealkylated metabolite formation at 10 uM incubated for 60 mins in presence of NADPH by uHPLC-MS/MS method; type: ADME; settings: 1 h; outline: as §1
[23] = target: T6, Cytochrome P450 2D6; assay: Drug metabolism assessed as CYP2D6 (unknown origin)-mediated metabolite formation at 10 uM incubated for 60 mins in presence of NADPH by uHPLC-MS/MS method; type: ADME; settings: 1 h; outline: as §4

COc1ccc(C(=O)Nc2ccc(Cl)cc2C(O)(C#CC2CC2)C(F)(F)F)cc1 (racemic)
Drug metabolism [1]: metabolite_detected
inhibition (INH) [2]: Not Active

CCC(O)C#CC1(C(F)(F)F)OC(=O)Nc2ccc(Cl)cc21 (stereo unspecified)
Drug metabolism [3]: metabolite_detected
Retention_time [4]: 5.6 min

O=C1Nc2ccc(Cl)cc2[C@@](/C=C/C2(O)CC2)(C(F)(F)F)O1
Drug metabolism [3]: metabolite_detected
Retention_time [4]: 4.98 min

O=C1Nc2ccc(Cl)cc2[C@@](/C=C/C2CC2)(C(F)(F)F)O1
Drug metabolism [5]: metabolite_detected
Drug metabolism [6]: metabolite_detected
K [7]: 0.0057 min⁻¹
Drug metabolism [8]: metabolite_detected
Drug metabolism [9]: metabolite_detected
Km [10]: 230 nM
Vmax [11]: 0.13 pmol/min

Nc1ccc(Cl)cc1[C@@](O)(C#CC1CC1)C(F)(F)F
Drug metabolism [3]: metabolite_detected
Drug metabolism [12]: metabolite_detected
Retention_time [4]: 7.31 min
Drug metabolism [6]: metabolite_detected
Drug metabolism [13]: metabolite_detected
Drug metabolism [14]: metabolite_detected
Drug metabolism [9]: metabolite_detected
inhibition (INH) [2]: Active
Drug metabolism [15]: metabolite_detected

OC1(C#C[C@]2(C(F)(F)F)OCNc3ccc(Cl)cc32)CC1
Drug metabolism [3]: metabolite_detected
Drug metabolism [16]: metabolite_detected
Retention_time [4]: 5 min

CCCC#CC1(C(F)(F)F)OC(=O)Nc2c(O)cc(Cl)cc21 (stereo unspecified)
Drug metabolism [3]: metabolite_detected
Retention_time [4]: 6.98 min
Drug metabolism [13]: metabolite_detected
Drug metabolism [17]: metabolite_detected
Drug metabolism [18]: metabolite_detected

Nc1ccc(Cl)cc1[C@](O)(C#CC1CC1)C(F)(F)F
Drug metabolism [3]: metabolite_detected
Drug metabolism [12]: metabolite_detected
Retention_time [4]: 7.25 min
Drug metabolism [6]: metabolite_detected
Drug metabolism [13]: metabolite_detected
Drug metabolism [14]: metabolite_detected
Drug metabolism [9]: metabolite_detected
inhibition (INH) [2]: Active
Drug metabolism [15]: metabolite_detected

FC(F)(F)[C@@]1(C#CC2CC2)OCNc2ccc(Cl)cc21
Drug metabolism [12]: metabolite_detected
Drug metabolism [19]: metabolite_detected
K [7]: 0.14 min⁻¹
Drug metabolism [8]: metabolite_detected
Drug metabolism [9]: metabolite_detected
Km [10]: 220 nM
activity at 10 min, 10 µM [20]: 2%
Vmax [11]: 3.2 pmol/min

O=C1Nc2ccc(Cl)cc2[C@@](C#CC2CC2)(C(F)(F)F)O1 [EFAVIRENZ]
K [7]: 0.023 min⁻¹
Km [10]: 450 nM
inhibition at 10 min, 10 µM [21]: 93%
Vmax [11]: 1 pmol/min

CCCC#CC1(C(F)(F)F)OC(=O)Nc2ccc(Cl)cc21 (racemic)
Drug metabolism [5]: metabolite_detected
Drug metabolism [6]: metabolite_detected
K [7]: 0.0088 min⁻¹
Drug metabolism [8]: metabolite_detected
Drug metabolism [9]: metabolite_detected
Km [10]: 1100 nM
activity at 10 min, 10 µM [20]: 27%
Vmax [11]: 0.97 pmol/min

COc1ccc(CNc2ccc(Cl)cc2[C@@](O)(C#CC2CC2)C(F)(F)F)cc1
Drug metabolism [12]: metabolite_detected
Drug metabolism [22]: metabolite_detected
Drug metabolism [23]: metabolite_detected
Drug metabolism [6]: metabolite_detected
activity at 10 min, 10 µM [20]: 52%

CC(O)CC#CC1(C(F)(F)F)OC(=O)Nc2ccc(Cl)cc21 (stereo unspecified)
Drug metabolism [3]: metabolite_detected
Retention_time [4]: 5.11 min

COc1ccc(CNc2ccc(Cl)cc2[C@](O)(C#CC2CC2)C(F)(F)F)cc1
Drug metabolism [12]: metabolite_detected
Drug metabolism [22]: metabolite_detected
Drug metabolism [23]: metabolite_detected
Drug metabolism [6]: metabolite_detected
activity at 10 min, 10 µM [20]: 62%
